Screens (PubChem)
Rows were chosen to be rich in hits. Some 2.4% of all compounds tested hit in one or more screens of this group.
zVAD death inh = L929 zVAD cell death inhibition | L929 zVAD necroptosis rescue, ATP luminescence, 24 h; with zVAD 60 µM | 220,000 tested, 0.38% active | viability rescue, % at 10 µM;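 active = activation, scaled between plate controls, above about 75%, limit read from the data; inactive = activation under that limit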;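 note: 0% = zVAD with DMSO and 100% = DMSO alone without zVAD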
MDM2 E3 inh = inhibitors of human Mdm2 E3 ubiquitin ligase | signal enhancement, % at 5 µM | 210,000 tested, 0.11% active | cell-based MDM2 ubiquitination luciferase reporter, 2 h; 0 = plate control, 100 = twice control, blank-subtracted;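 active = signal enhancement of 30% or more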;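 note: luminescence tracks abundance of the self-degrading MDM2-luciferase fusion protein; higher signal means inhibition of MDM2 E3 ligase activity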
Target sequence (Q00987 whole entry, looked up, the tested form may be a part): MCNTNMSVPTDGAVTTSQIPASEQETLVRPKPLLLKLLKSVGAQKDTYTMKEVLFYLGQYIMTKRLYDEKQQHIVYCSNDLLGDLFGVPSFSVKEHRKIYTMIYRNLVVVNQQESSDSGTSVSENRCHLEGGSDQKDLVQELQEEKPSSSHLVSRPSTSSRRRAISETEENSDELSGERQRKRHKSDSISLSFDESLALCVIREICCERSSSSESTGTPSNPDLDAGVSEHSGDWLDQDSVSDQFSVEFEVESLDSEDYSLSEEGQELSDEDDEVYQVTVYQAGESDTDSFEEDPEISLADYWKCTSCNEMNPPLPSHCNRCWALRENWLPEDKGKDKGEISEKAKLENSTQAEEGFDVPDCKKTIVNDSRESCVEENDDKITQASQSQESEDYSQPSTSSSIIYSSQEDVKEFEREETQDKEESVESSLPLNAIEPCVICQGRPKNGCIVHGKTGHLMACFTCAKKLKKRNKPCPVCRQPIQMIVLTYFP
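system = mammalian cells stably expressing self-ubiquitinating, self-degrading MDM2 E3–luciferase fusion | quantity = 2000 cells per well seeded | incubation = 4 h cell settling then 2 h compound exposure, 37 °C | signal = SteadyLite luminescence, 15 min reagent step | benchmarks = plate control and blank wells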
Dynein transport = dynein cargo transport inhibition; 220,000 tested, 0.47% active; 3617.4 mouse cells, GR-EGFP nuclear translocation imaging; test concentration mostly 20 µM; stimulated with dexamethasone, 1 µM; active compounds read low; z-score, hits read low;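 active = plate z-score of nuclear minus cytoplasmic receptor signal below a set negative limit, without overly bright fluorescence or cell loss, cut at about -3.5 in these data, passing the limit was not always enough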;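 note: z-score of nuclear minus cytoplasmic ring GR-EGFP intensity difference per well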
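Buffer or medium: tetracycline-free induction medium containing charcoal-stripped FBS / Reagent: dexamethasone agonist, 1.0 µM final, for 30 min / Technique: automated 10x imaging of fixed Hoechst-stained cells / Times: induction 48 h, compound 1 h, agonist 30 min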
TNF necrop inh = blocks TNF-alpha induced death of Jurkat FADD-/- cells; Jurkat FADD-/- TNF necroptosis rescue, ATP luminescence, 24 h; 0 = TNF only, 100 = no-TNF cells; activation (protection from cell death), % at 10 µM; 220,000 tested, 0.068% active;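 active = activation, meaning protection from cell death, of at least 50% relative to plate controls; inactive = activation below 50%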;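 note: necroptosis triggered by 40 ng/mL TNF-alpha added together with compound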
Hck Nef HTS = inhibitors of human Hck kinase activated by Nef; Recombinant Hck-YEEI plus Nef, Z-Lyte FRET kinase assay; inhibition, % at 20 µM; 220,000 tested, 0.68% active;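 active = Hck-Nef kinase inhibition above about 50%, limit read from the data; inactive = inhibition below that limit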;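 note: 0% = DMSO with Hck plus Nef and 100% = Hck alone without Nef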
Autophagy mod = alters autophagy in cells | 190,000 tested, 0.98% active | calls only at 10 µM (by protocol) | MEF GFP-LC3 puncta imaging; test concentration mostly 10 µM;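 active = percentage of spot-positive cells more than 3 SD above its plate mean, without a fluorescence outlier flag or 80% toxicity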;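 note: spot-positive cell cutoff set from DMSO-treated cells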
Hck Nef conf = Hck-Nef kinase inhibition, confirmation; calls only at 10 µM; 1,300 tested, 28% active; shares compounds with Hck Nef HTS; Recombinant Hck-YEEI:Nef, Z-Lyte FRET kinase assay;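 active = average inhibition of at least 50%, with Z-scores no higher than 3 in both the phospho-tyrosine peptide and fluorescence counterscreens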
An asterisk follows results filed as active; i = inactive; . = no result shown; + = active, no number.

SMILES | zVAD death inh | MDM2 E3 inh | Dynein transport | TNF necrop inh | Hck Nef HTS | Autophagy mod | Hck Nef conf
O=C(O)CC1OCC=C2CN3CCC45C6=CC(=O)C(=O)C([N+](=O)[O-])=C6NC4C1C2CC35 (centres undefined) | 2 | -8 | 0.4 | 3 | 7 | . | .
COCCNC(=O)c1c(N)n(CCC(C)C)c2nc3ccccc3nc12 | 2 | -16 | -0.42 | 1 | 64* | i | i
CN(C)c1ccc(/C=C/C=C2/C(=O)NC(=O)N(c3ccccc3)C2=O)cc1 | -2 | 6 | -0.27 | -11 | 57* | i | i
CCCCC(=O)N/N=C/c1c(O)n(CCc2ccc(OC)c(OC)c2)c(=O)[nH]c1=O | 2 | -8 | 0.22 | 2 | 78* | i | i
C=CCNC(=O)c1c(N)n(CCN2CCOCC2)c2nc3ccccc3nc12 | 0 | -24 | -0.35 | -4 | 50* | i | .
COc1ccc(C2c3c(nc(C)[nH]c3=O)Oc3c2c(=O)oc2ccccc32)cc1 (centres undefined) | 0 | -15 | 0.11 | 1 | 20 | . | .
Cc1ncc(CN2CCCC(C(=O)c3sccc3C)C2)s1 (centres undefined) | -1 | -23 | 1.6 | 1 | 15 | i | .
CNC(=O)c1cccn(Cc2cccc(C(F)(F)F)c2)c1=O | 46 | -14 | -0.8 | -6 | -6 | i | .
c1ccc2c(c1)Sc1ccccc1N2CC1CN2CCC1CC2 (centres undefined) | 3 | -10 | 0.32 | -6 | 9 | . | .
N=C1c2ccccc2CN1NC(=O)C1CC1 | 2 | -6 | 0.29 | 1 | 2 | i | .
Cc1cc(C=C2C(=O)NC(=S)NC2=O)c(C)n1C1CCCC1 | -1 | -4 | 0.082 | -9 | 71* | i | i
Cc1cc(C)cc(N2C(=O)NC(=O)/C(=C/c3cccn3-c3ccc(Cl)cc3)C2=O)c1 | -1 | . | -1.2 | -6 | 5 | i | .
OCCN(CC#CC(O)(c1ccccc1)C1CCCC1)CCO (centres undefined) | 0 | -12 | 0.91 | 0 | 0 | i | .
CCOc1ccc(-n2c(CC)nc3ccccc3c2=O)cc1 | 2 | -3 | 0.15 | 1 | -4 | i | .
Nc1c(C(=O)NCc2ccco2)c2nc3ccccc3nc2n1CCN1CCCCC1 | 2 | -8 | 2.5 | 3 | 46 | i | .
N#CC(C#N)=NNc1ccc(S(N)(=O)=O)cc1 | 0 | . | 0.096 | 2 | 52* | . | +
O=C1NC(=O)C(=Cc2coc3ccc(O)cc3c2=O)C(=O)N1 | 0 | 10 | -0.44 | -5 | 78* | . | +
O=c1oc2ccccc2c(O)c1C(c1ccc([N+](=O)[O-])cc1)c1c(O)c2ccccc2oc1=O | 2 | -8 | -0.53 | 1 | 73* | i | +
